Here are results for one compound from ChEMBL document CHEMBL2311539, “3,6-Diamino-4-(2-halophenyl)-2-benzoylthieno[2,3-b]pyridine-5-carbonitriles are selective inhibitors of Plasmodium falciparum glycogen synthase kinase-3” (J Med Chem, 2013).

Molecules are shown by their SMILES.

A short description of test [1]: Inhibition of Toxoplasma gondii recombinant His6-tagged GSK-3 expressed in Escherichia coli using GS-1 peptide as substrate after 30 mins by scintillation counting analysis in presence of gamma-33P-ATP. The format is cell-free. In a few lines:
(§1)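 His6-tagged recombinant GSK-3 expressed in E. coli (TOP10/pBAD-Thio-TOPO for P. falciparum and T. gondii, arabinose-induced; BL21(DE3)-pRARE2/pET15 for C. parvum, IPTG at 15 °C), Ni-NTA purified. Assayed with 40 μM GS-1 phosphopeptide, 15 μM γ-33P-ATP in pH 7.5 Tris buffer with MgCl2, EGTA, DTT, heparin, BSA; 30 min, 30 °C; P81 paper, phosphoric acid washes, scintillation counting. DMSO controls; dose-response IC50, triplicate points.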

Test [2] can be described thus: Inhibition of Plasmodium knowlesi recombinant His6-tagged GSK-3 expressed in Escherichia coli using GS-1 peptide as substrate after 30 mins by scintillation counting analysis in presence of gamma-33P-ATP. In a few lines:
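P. knowlesi GSK3 gene in pBAD-Thio-TOPO, expressed in E. coli TOP10 (ampicillin, 37 °C, 0.02% arabinose for 4 h), Ni-NTA purified. Radiometric assay: 40 μM GS-1 peptide in buffer A pH 7.5 (MgCl2, EGTA, DTT, heparin, BSA) with 15 μM γ-33P-ATP, 30 min at 30 °C. P81 filter binding, scintillation counting. IC50 from triplicate dose-response curves.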

Test [3] in a line: Inhibition of Plasmodium falciparum recombinant His6-tagged GSK-3 expressed in Escherichia coli using GS-1 peptide as substrate after 30 mins by scintillation counting analysis in presence of gamma-33P-ATP. In a few lines: as §1
Test [4] is described as follows: Inhibition of Plasmodium falciparum recombinant GSK-3 by radiometric protein kinase assay. Summed up: as §1
The nature of test [5]: Inhibition of pig GSK-3 by radiometric protein kinase assay. The arrangement: species or system Sus scrofa. Summed up: (§2)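 Native affinity-purified porcine GSK-3 in the radiometric assay: 40 μM GS-1 peptide, 15 μM γ-33P-ATP, pH 7.5 Tris/MgCl2/EGTA/DTT/heparin/BSA buffer, 30 min at 30 °C, P81 filter binding and scintillation counting. IC50 from dose-response curves with triplicate points; top concentration 10 or 100 μM.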

Test [6] has as its target Glycogen synthase kinase-3 beta (Homo sapiens, UniProt P49841). Briefly: Inhibition of human Nt-GST-tagged GSK-3beta. In a few lines:
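Recombinant human GSK-3 isoform assayed radiometrically: 40 μM GS-1 peptide in buffer A pH 7.5 with 15 μM γ-33P-ATP, 30 min at 30 °C. Read-out by P81 filter binding and scintillation. IC50 from triplicate dose-response curves; top inhibitor concentration 10, 25 or 100 μM.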

The target in test [7] is Glycogen synthase kinase-3 (Sus scrofa, UniProt B2LUN4+I6LNT8). Briefly: Inhibition of pig GSK-3alpha/beta. In a few lines:
as §2

A short description of test [8]: Inhibition of Leishmania donovani GSK-3.
Test [9] can be described thus: Inhibition of Trypanosoma brucei GSK-3.
A short description of test [10]: Inhibition of Trypanosoma cruzi GSK-3.
Test [11] is described as follows: Inhibition of Cryptosporidium parvum recombinant His6-tagged GSK-3 expressed in Escherichia coli using GS-1 peptide as substrate after 30 mins by scintillation counting analysis in presence of gamma-33P-ATP. In a few lines:
as §1

Sequence of Glycogen synthase kinase-3 beta (P49841 whole entry, canonical isoform): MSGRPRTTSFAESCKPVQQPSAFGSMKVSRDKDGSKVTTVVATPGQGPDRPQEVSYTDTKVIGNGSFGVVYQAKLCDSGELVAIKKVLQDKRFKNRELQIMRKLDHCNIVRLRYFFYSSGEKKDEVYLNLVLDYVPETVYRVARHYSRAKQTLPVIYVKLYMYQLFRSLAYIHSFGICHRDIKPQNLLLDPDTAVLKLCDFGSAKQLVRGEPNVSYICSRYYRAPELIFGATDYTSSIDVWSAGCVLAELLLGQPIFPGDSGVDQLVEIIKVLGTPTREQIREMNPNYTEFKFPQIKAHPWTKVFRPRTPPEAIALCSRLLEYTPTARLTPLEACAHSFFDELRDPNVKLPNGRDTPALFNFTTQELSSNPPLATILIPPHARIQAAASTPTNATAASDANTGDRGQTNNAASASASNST

On to `COc1ccccc1-c1c(C#N)c(N)nc2sc(C(=O)c3ccccc3)c(N)c12`, for which the half-inhibitory concentration (IC50) in [1] is greater than 100 µM; in [2], 95 µM; in test [3] it was 6 µM; in test [4] it was 6 µM; in [5] it was greater than 100 µM; in [6], greater than 100 µM. In addition, the IC50 in [7] was greater than 100 µM; in test [8], 80 µM; in test [9], greater than 100 µM; in test [10], greater than 100 µM; in [11], greater than 100 µM.
